# Laboratory results: ChEMBL document CHEMBL2412988, “Synthesis, pH-dependent, and plasma stability of meropenem prodrugs for potential use against drug-resistant tuberculosis” (Bioorg Med Chem, 2013)
# Test system: not listed separately
# Assay: Prodrug stability in HEPES buffer assessed as prodrug remaining at 100 uM after 120 mins at pH 7.4 by HPLC analysis
# Assay type: physicochemical
# Details: pH 7.4, 2 h
# Procedure, shortened: (§1)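 Meropenem or prodrug at 100 µM final (from a 5.0 mM DMSO stock) incubated at 37 °C in triplicate in simulated gastric fluid pH 1.2, 100 mM MES pH 6.0, or pH 7.4 buffer, after 2 min buffer pre-warming. Aliquots taken at 0–120 min and injected directly onto reversed-phase HPLC with UV at 300 nm. Half-life, % prodrug remaining at 120 min, or species concentration over time was reported.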
row,Compound,Stability [%]
1,C[C@@H](O)[C@H]1C(=O)N2C(C(=O)OCOC(=O)OC3Cc4ccccc4C3)=C(S[C@@H]3CN[C@H](C(=O)N(C)C)C3)[C@H](C)[C@H]12,70
2,C[C@@H](O)[C@H]1C(=O)N2C(C(=O)OCOC(=O)OC3CCc4ccccc4C3)=C(S[C@@H]3CN[C@H](C(=O)N(C)C)C3)[C@H](C)[C@H]12 (mixture of isomers),78
3,C[C@@H](O)[C@H]1C(=O)N2C(C(=O)OCOC(=O)OC3CCCc4ccccc4C3)=C(S[C@@H]3CN[C@H](C(=O)N(C)C)C3)[C@H](C)[C@H]12 (mixture of isomers),79

# Same assay, conditions: pH 7.4, 2 h, 2 h
row,Compound,Stability [%]
1,CC(C)OC(=O)OC(C)OC(=O)C1=C(S[C@@H]2CN[C@H](C(=O)N(C)C)C2)[C@H](C)[C@@H]2[C@@H]([C@@H](C)O)C(=O)N12 (some centres undefined),87
2,"CC(C)OC(=O)OC(C)OC(=O)C1=C(S[C@@H]2CN[C@H](C(=O)N(C)C)C2)[C@H](C)[C@@H]2[C@@H]([C@@H](C)O)C(=O)N12 (single isomer, unassigned; diastereomer 1)",90

# Test system: not listed separately
# Assay: Half life in MES buffer at 100 uM at pH 6 by HPLC analysis
# Assay type: physicochemical
# Details: pH 6, 100 µM
# Procedure, shortened: as §1
row,Compound,t1/2 [min]
1,C[C@@H](O)[C@H]1C(=O)N2C(C(=O)OCOC(=O)O[C@H]3CCCc4ccccc43)=C(S[C@@H]3CN[C@H](C(=O)N(C)C)C3)[C@H](C)[C@H]12,0.9
2,C[C@@H](O)[C@H]1C(=O)N2C(C(=O)OCOC(=O)O[C@@H]3CCCc4ccccc43)=C(S[C@@H]3CN[C@H](C(=O)N(C)C)C3)[C@H](C)[C@H]12,0.96

# Test system: not listed separately
# Assay: Half life in Dunkin-Hartley guinea pig plasma at 5 mM by HPLC analysis
# Assay type: ADME, cell-free, Cavia porcellus
# Details: 5000 µM
# Procedure, shortened: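 Pooled plasma from female Dunkin Hartley guinea pigs was pre-warmed 2 min at 37 °C, then prodrug was added from a 5.0 mM stock. Runs were in triplicate. Aliquots were taken at 0, 2.5, 5, 10, 15 and 30 min, quenched with an equal volume of acetonitrile, filtered and analysed by reversed-phase HPLC at 300 nm for half-life.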
row,Compound,t1/2 [min]
1,C[C@@H](O)[C@H]1C(=O)N2C(C(=O)OCOC(=O)OC3Cc4ccccc4C3)=C(S[C@@H]3CN[C@H](C(=O)N(C)C)C3)[C@H](C)[C@H]12,0.9
2,C[C@@H](O)[C@H]1C(=O)N2C(C(=O)OCOC(=O)OC3CCc4ccccc4C3)=C(S[C@@H]3CN[C@H](C(=O)N(C)C)C3)[C@H](C)[C@H]12 (mixture of isomers),1.7
3,C[C@@H](O)[C@H]1C(=O)N2C(C(=O)OCOC(=O)OC3CCCc4ccccc4C3)=C(S[C@@H]3CN[C@H](C(=O)N(C)C)C3)[C@H](C)[C@H]12 (mixture of isomers),1.9
4,"CC(C)OC(=O)OC(C)OC(=O)C1=C(S[C@@H]2CN[C@H](C(=O)N(C)C)C2)[C@H](C)[C@@H]2[C@@H]([C@@H](C)O)C(=O)N12 (single isomer, unassigned; diastereomer 1)",6.5

# Same assay, conditions: Dunkin-Hartley
row,Compound,half-life at 5000 µM [min]
1,CC(C)OC(=O)OC(C)OC(=O)C1=C(S[C@@H]2CN[C@H](C(=O)N(C)C)C2)[C@H](C)[C@@H]2[C@@H]([C@@H](C)O)C(=O)N12 (some centres undefined),1.4

# Test system: Plasma
# Assay: (§2) Half life in human plasma at 5 mM by HPLC analysis
# Assay type: ADME, cell-free
# Details: 5000 µM
row,Compound,t1/2 [min]
1,C[C@@H](O)[C@H]1C(=O)N2C(C(=O)OCOC(=O)OC3Cc4ccccc4C3)=C(S[C@@H]3CN[C@H](C(=O)N(C)C)C3)[C@H](C)[C@H]12,4.3
2,C[C@@H](O)[C@H]1C(=O)N2C(C(=O)OCOC(=O)OC3CCc4ccccc4C3)=C(S[C@@H]3CN[C@H](C(=O)N(C)C)C3)[C@H](C)[C@H]12 (mixture of isomers),8.1
3,C[C@@H](O)[C@H]1C(=O)N2C(C(=O)OCOC(=O)OC3CCCc4ccccc4C3)=C(S[C@@H]3CN[C@H](C(=O)N(C)C)C3)[C@H](C)[C@H]12 (mixture of isomers),23
4,"CC(C)OC(=O)OC(C)OC(=O)C1=C(S[C@@H]2CN[C@H](C(=O)N(C)C)C2)[C@H](C)[C@@H]2[C@@H]([C@@H](C)O)C(=O)N12 (single isomer, unassigned; diastereomer 1)",108

# Test system: not listed separately
# Assay: as §2
# Assay type: ADME, cell-free
# Details: not given
row,Compound,half-life at 5000 µM [min]
1,CC(C)OC(=O)OC(C)OC(=O)C1=C(S[C@@H]2CN[C@H](C(=O)N(C)C)C2)[C@H](C)[C@@H]2[C@@H]([C@@H](C)O)C(=O)N12 (some centres undefined),11

# Test system: not listed separately
# Assay: Prodrug stability in MES buffer assessed as prodrug remaining at 100 uM after 120 mins at pH 6 by HPLC analysis
# Assay type: physicochemical
# Details: pH 6, 2 h
# Procedure, shortened: as §1
row,Compound,Stability [%]
1,C[C@@H](O)[C@H]1C(=O)N2C(C(=O)OCOC(=O)OC3Cc4ccccc4C3)=C(S[C@@H]3CN[C@H](C(=O)N(C)C)C3)[C@H](C)[C@H]12,96
2,C[C@@H](O)[C@H]1C(=O)N2C(C(=O)OCOC(=O)OC3CCc4ccccc4C3)=C(S[C@@H]3CN[C@H](C(=O)N(C)C)C3)[C@H](C)[C@H]12 (mixture of isomers),93
3,C[C@@H](O)[C@H]1C(=O)N2C(C(=O)OCOC(=O)OC3CCCc4ccccc4C3)=C(S[C@@H]3CN[C@H](C(=O)N(C)C)C3)[C@H](C)[C@H]12 (mixture of isomers),96

# Same assay, conditions: pH 6, 2 h, 2 h
row,Compound,Stability [%]
1,CC(C)OC(=O)OC(C)OC(=O)C1=C(S[C@@H]2CN[C@H](C(=O)N(C)C)C2)[C@H](C)[C@@H]2[C@@H]([C@@H](C)O)C(=O)N12 (some centres undefined),92
2,"CC(C)OC(=O)OC(C)OC(=O)C1=C(S[C@@H]2CN[C@H](C(=O)N(C)C)C2)[C@H](C)[C@@H]2[C@@H]([C@@H](C)O)C(=O)N12 (single isomer, unassigned; diastereomer 1)",94

# Test system: not listed separately
# Assay: Half life in HEPES buffer at 100 uM at pH 7.4 by HPLC analysis
# Assay type: physicochemical
# Details: pH 7.4, 100 µM
# Procedure, shortened: as §1
row,Compound,t1/2 [min]
1,C[C@@H](O)[C@H]1C(=O)N2C(C(=O)OCOC(=O)O[C@H]3CCCc4ccccc43)=C(S[C@@H]3CN[C@H](C(=O)N(C)C)C3)[C@H](C)[C@H]12,1.4
2,C[C@@H](O)[C@H]1C(=O)N2C(C(=O)OCOC(=O)O[C@@H]3CCCc4ccccc43)=C(S[C@@H]3CN[C@H](C(=O)N(C)C)C3)[C@H](C)[C@H]12,1.5

# Test system: not listed separately
# Assay: Half life in simulated gastric fluid at 100 uM at pH 1.2 by HPLC analysis
# Assay type: physicochemical
# Details: simulated gastric fluid, pH 1.2
# Procedure, shortened: as §1
row,Compound,half-life at 100 µM [min]
1,CC(C)OC(=O)OC(C)OC(=O)C1=C(S[C@@H]2CN[C@H](C(=O)N(C)C)C2)[C@H](C)[C@@H]2[C@@H]([C@@H](C)O)C(=O)N12 (some centres undefined),9.8

# Same assay, conditions: simulated gi fluid, pH 1.2, 100 µM
row,Compound,t1/2 [min]
1,C[C@@H](O)[C@H]1C(=O)N2C(C(=O)OCOC(=O)OC3Cc4ccccc4C3)=C(S[C@@H]3CN[C@H](C(=O)N(C)C)C3)[C@H](C)[C@H]12,13
2,C[C@@H](O)[C@H]1C(=O)N2C(C(=O)OCOC(=O)OC3CCc4ccccc4C3)=C(S[C@@H]3CN[C@H](C(=O)N(C)C)C3)[C@H](C)[C@H]12 (mixture of isomers),14
3,C[C@@H](O)[C@H]1C(=O)N2C(C(=O)OCOC(=O)OC3CCCc4ccccc4C3)=C(S[C@@H]3CN[C@H](C(=O)N(C)C)C3)[C@H](C)[C@H]12 (mixture of isomers),21
4,"CC(C)OC(=O)OC(C)OC(=O)C1=C(S[C@@H]2CN[C@H](C(=O)N(C)C)C2)[C@H](C)[C@@H]2[C@@H]([C@@H](C)O)C(=O)N12 (single isomer, unassigned; diastereomer 1)",8.8
